# Source: PubChem
# Only some compounds are listed: those with a hit (about 2.9% of all), similar ones and a draw of the others.
# Apaf1 inhib: inhibitors of human Apaf-1 apoptosome, primary screen, biochemical, DEVD-Rh110 fluorescence, uHTS; 330,000 compounds, 0.71% hits; reconstituted apoptosome caspase-3 activity; Apoptotic protease-activating factor 1 (Homo sapiens), O14727; inhibition, % at 20 µM; active = inhibition of at least 40% at 20 µM
#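 Assay system – apoptosome proteins · Medium – Hepes buffer, pH 7.5 · Also added – cytochrome c with DEVD-Rh110 · Timing – 30 min compound preincubation, 50 min activation, room temperature · Detection – Rh110 fluorescence, excitation 480 nm, emission 540 nm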
# SENP8 block-1: SENP8 protease inhibitors, primary screen, biochemical, luminescence; Sentrin-specific protease 8 (Homo sapiens), Q96LD8; purified SENP8, Z-RLRGG-aminoluciferin cleavage; inhibition, % at 10 µM; 330,000 compounds, 1.2% hits; in the data active = inhibition above about 50%
# SENP8 block-2: human SENP8 protease inhibitors, primary screen, biochemical, fluorescence, Nedd8 protein substrate, uHTS; AID 602440, 2012; Sentrin-specific protease 8 (Homo sapiens), Q96LD8; recombinant SENP8; inhibition, % at 20 µM; 360,000 compounds, 0.64% hits; in the data active = inhibition mostly above about 40%, no sharp cut-off; inactive = mostly below about 27%
# SENP6 block: SENP6 protease inhibitors, primary screen, biochemical, luminescence, uHTS; Sentrin-specific protease 6 (Homo sapiens), Q9GZR1; 330,000 compounds, 1.8% hits; AID 2599, 2010; inhibition, % at 10 µM; Recombinant SENP6 catalytic domain, aminoluciferin luminescence;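 active = inhibition above about 50% at the single tested dose, limit read from the data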
# SENP7 inh: SENP7 protease inhibitors, primary screen, biochemical, luminescence, uHTS. Sentrin-specific protease 7 (Homo sapiens), Q9BQF6. recombinant SENP7, Z-RLRGG-aminoluciferin luminescence, 40 min. inhibition, % at 5 µM. 330,000 compounds, 1.5% hits. AID 434973, 2010;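 active = inhibition above about 50% at the single test dose, limit read from the data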
# Target sequence (Q9BQF6 706-1050 limits assumed): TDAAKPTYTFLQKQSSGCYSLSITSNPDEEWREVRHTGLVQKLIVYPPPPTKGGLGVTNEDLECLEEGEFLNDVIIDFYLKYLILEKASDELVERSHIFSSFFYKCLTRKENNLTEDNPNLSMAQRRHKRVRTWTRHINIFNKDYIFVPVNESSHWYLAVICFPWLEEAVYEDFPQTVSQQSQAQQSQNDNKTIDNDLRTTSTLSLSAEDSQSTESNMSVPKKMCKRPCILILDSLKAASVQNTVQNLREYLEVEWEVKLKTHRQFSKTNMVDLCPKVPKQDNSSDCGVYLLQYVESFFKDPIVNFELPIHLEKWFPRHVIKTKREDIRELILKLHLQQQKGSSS
# SENP1 FRET inh: human SENP1 catalytic domain inhibitors, primary screen, biochemical, FRET, uHTS; inhibition, % at 10 µM; Sentrin-specific protease 1 (Homo sapiens), Q9P0U3; AID 624204, 2012; recombinant SENP1 catalytic domain, CyPet-SUMO1-YPet FRET cleavage; 360,000 compounds, 0.21% hits;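 active = inhibition at least 30% at 10 µM, raw YFP signal under a set limit, fluorescence ratio 0.5 to 1.5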
#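 Material – human SENP1 catalytic domain · Input – SENP1 enzyme, 20 pM final · Compound dosing – single concentration of 10 µM compound, 0.5% DMSO final · Timing – enzyme reaction for 50 min at room temperature, dark · Measured by – FRET fluorescence in CFP and YFP emission channels · Control set – no-enzyme wells low, DMSO-plus-enzyme wells high control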
# SENP8 conf: SENP8 protease inhibitors, retest, confirmation, biochemical, luminescence, single concentration; shares compounds with SENP7 inh; Recombinant SENP8, Z-RLRGG-aminoluciferin luminescence, 60 min; inhibition, % at 12.5 µM; 6,200 compounds, 40% hits;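 active = mean inhibition across replicates above about 50%, limit read from the data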
# SENP6 conf: SENP6 protease inhibitors, confirmation, biochemical, luminescence, single concentration; recombinant SENP6, Z-RLRGG-aminoluciferin luminescence; inhibition, % at 12.5 µM; shares compounds with SENP7 inh; 6,200 compounds, 58% hits
# SENP7 conf: SENP7 protease inhibitors, retest, confirmation, biochemical, luminescence, single concentration | shares compounds with SENP7 inh | recombinant SENP7, Z-RLRGG-aminoluciferin luminescence, 40 min | 6,200 compounds, 69% hits | inhibition, % at 12.5 µM
# Casp3 select: caspase-3 protease inhibitors, confirmation, selectivity assay for SENP inhibitor project, biochemical, single concentration; shares compounds with SENP7 inh; purified caspase-3, Z-DEVD-aminoluciferin luminescence, 60 min; inhibition, % at 12.5 µM; 6,200 compounds, 60% hits; AID 488918, 2010;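 active = mean inhibition above about 50%, limit read from the data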
# Target sequence (P42574 28-227 limits assumed): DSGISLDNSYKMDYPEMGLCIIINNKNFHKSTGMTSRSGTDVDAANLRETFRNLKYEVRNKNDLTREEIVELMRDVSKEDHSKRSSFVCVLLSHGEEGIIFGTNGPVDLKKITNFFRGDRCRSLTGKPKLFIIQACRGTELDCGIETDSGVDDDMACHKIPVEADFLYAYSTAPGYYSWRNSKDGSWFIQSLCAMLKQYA
# Luc interf: interferes with luciferase luminescence in SENP counter-screen; shares compounds with SENP7 inh; Pre-incubated SENP8/Z-RLRGG-aminoluciferin, luciferase luminescence interference; inhibition, % at 12.5 µM; 6,200 compounds, 39% hits; AID 488919;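 active = mean inhibition above about 50% when retested at one dose, limit read from the data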
# Hits are given with their value; - = inactive; . = not tested or not shown.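 The calls were made as follows, unless noted: active = mean inhibition above about 50% in the one-dose retest (limit read from the data); inactive = the rest.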
SMILES,Apaf1 inhib,SENP8 block-1,SENP8 block-2,SENP6 block,SENP7 inh,SENP1 FRET inh,SENP8 conf,SENP6 conf,SENP7 conf,Casp3 select,Luc interf
COc1ccc(/C=N/N2CCN(c3ccccc3OC)CC2)cc1Br,-,-,-,59.4,-,-,-,-,76.2,-,-
COc1cc(OC)cc(C(=O)Nc2ccc(NC(=O)c3ccco3)c(C)c2)c1,-,94,-,98,96,-,-,95,101,96,86
O=C(c1coc2ccc(O)cc12)C1CC1,-,-,-,-,-,-,.,.,.,.,.
C#CCn1c(=O)cc(C)c2ccccc21,-,-,-,-,-,-,.,.,.,.,.
COc1cc2nc(Nc3ccc(C)c(C)c3)nc(N)c2cc1OC,-,-,-,-,-,-,.,.,.,.,.
COc1ccc(C(=O)/C=C(\C)Nc2ccc(NC(C)=O)cc2)cc1,-,-,-,-,-,-,.,.,.,.,.
c1ccc(OCc2nc3ccccc3s2)cc1,-,88,-,93,95,-,85,96,101,91,84
Cc1ccc(NC(=O)CS(=O)CC(=O)Nc2cnc3ccccc3c2)cc1Cl (stereo unspecified),-,-,-,-,-,-,.,.,.,.,.
Oc1ccc(/C=N/NC(=S)N/N=C/c2ccc(O)cc2)cc1,-,-,-,62,-,-,54,52,76,85,59
N#CC(C#N)c1ccnc2ccccc12,.,.,-,.,.,-,.,.,.,.,.
Cc1[nH][nH]c(=O)c1N=Nc1ccc(Cl)cc1,-,-,-,-,-,-,.,.,.,.,.
O=C(N/N=C/c1cc2c(cc1Cl)OCO2)c1cccc(Br)c1,-,-,-,51,-,-,-,-,-,-,-
Cc1cccc(-n2ncc3c(N4CCC(C)CC4)ncnc32)c1,-,54,-,61,-,-,60,59,83,-,-
COC(=O)C[C@H]1C=C[C@@H](NC(=O)c2ccncc2)[C@@H](CO)O1,.,.,-,.,.,-,.,.,.,.,.
O=C(/C=C/Nc1cccc(O)c1)c1ccccc1,-,96,-,97,98,-,99,99,103,97,98
COc1ccc(C(=O)Nc2ccc3ccccc3c2)c(OC)c1,-,87,-,87,91,-,91,91,98,77,72
CC(C)CNC(=O)C1(C)CCCN1C(=O)C(C)(C)Oc1ccc(Cl)cc1 (stereo unspecified),.,.,-,.,.,-,.,.,.,.,.
Cc1cc(C)c2sc(NC(=O)C3=COCCO3)nc2c1,-,-,-,67,62,-,-,65,89,56,-
Cc1cc(O)ccc1-c1ccc2nncn2c1,.,.,-,.,.,-,.,.,.,.,.
c1ccc2c3c(cc(N4CCOCC4)c2c1)OC1(N2CCOCC2)CCCCC1O3 (stereo unspecified),-,-,-,80.0,-,-,-,-,-,-,-
CCCNC(=O)c1cc(Cl)c(NC(=O)C2=CSCCO2)cc1OC,-,-,-,-,-,-,.,.,.,.,.
CC(=O)c1csc(Nc2ccccc2Cl)n1,-,-,-,-,54,-,-,-,70,63,-
CCOCC(=O)Nc1nc2ccc(C)cc2s1,-,-,-,-,60,-,-,-,75,72,55
CC(=O)Nc1ccc(N=Nc2c(C)[nH]n(C(N)=S)c2=O)cc1,-,70,-,53,67,-,64,66,93,92,-
CCn1nccc1C(=O)Nc1ccc(C)c(C)c1,-,65,-,70,82,-,69,64,91,84,75
SMILES,Apaf1 inhib,SENP8 block-1,SENP8 block-2,SENP6 block,SENP7 inh,SENP1 FRET inh,SENP8 conf,SENP6 conf,SENP7 conf,Casp3 select,Luc interf
COC(=O)c1ccc(-c2ccc(Cl)cc2)nc1C,-,57.5,-,76.1,76.0,-,-,63.7,90.3,51.9,-
CCOC(=O)c1ccc(Nc2nc(N)c3cc(OC)c(OC)cc3n2)cc1,54,73,-,76,97,-,66,78,95,58,64
COc1ccc(NC(=O)Nc2ccccc2C(N)=O)cc1OC,-,-,-,-,-,-,.,.,.,.,.
COC(=O)/C=C1\S/C(=N/N=C/c2ccccc2)NC1=O,-,-,-,-,-,-,.,.,.,.,.
Cc1[nH]c2ccccc2c1/C=N/n1cnnc1,-,-,-,-,-,-,.,.,.,.,.
COc1ccc2c(c1OC)OCC2C (stereo unspecified),.,.,-,.,.,-,.,.,.,.,.
C[C@H](CO)N1C[C@H](C)[C@H](CN(C)C(=O)C2CC2)OCc2cnnn2CCCC1=O,.,.,-,.,.,-,.,.,.,.,.
O=C(Nc1ccc2c(c1)OCO2)OCc1ccccc1,-,-,-,-,60.0,-,52.4,50.6,82.1,52.9,-
Cc1ccccc1OCC(O)Cn1c(=N)n(Cc2ccccc2)c2ccccc21 (stereo unspecified),-,-,-,-,51,-,-,-,-,-,-
CC(C)NC(=O)Nc1ccc2c(c1)C(=O)N([C@H](C)CO)C[C@H](C)[C@@H](CN(C)Cc1ccc(C(F)(F)F)cc1)OCCCC[C@H](C)O2,.,.,-,.,.,-,.,.,.,.,.
Cc1cc(C)cc(NC(=O)Nc2ccc(N3CCCCC3)cc2)c1,-,79.7,-,81.3,81.8,-,-,-,-,-,-
